The source made the active and inactive calls. No cut-off for these calls is given here.
How the values were obtained:
Rattus norvegicus [1] = experiment: The concentration yielding a half maximal decrease of the 5-HTP was determined in rat brain hemispheres; inactive at 50 umol/kg; format: functional, organism-based
Procedure, shortened: (§1)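 Reserpine-pretreated (5 mg/kg sc, 18 h) male Sprague-Dawley rats, 200–300 g; compounds in saline given sc. DOPA and 5-HTP in limbic system, striatum and hemispheres measured by HPLC with electrochemical detection. Dose–response curves of 4–6 doses (n = 4) per area, fitted to variable-slope sigmoid on log data to give ED50.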

Rattus norvegicus [2] = experiment: The concentration yielding a half maximal decrease of the 5-HTP was determined in rat brain striatum; inactive at 50 umol/kg; format: functional, organism-based; procedure, shortened: as §1
Rattus norvegicus [3] = experiment: The concentration yielding a half maximal decrease of the DOPA was determined in rat brain striatum; Partial response 50 umol/kg; format: functional, organism-based
Rattus norvegicus [4] = experiment: Motor activity was measured by motility testing on injecting the compound subcutaneously into rats at the dose of 12.5 umol/kg; format: functional
Procedure, shortened: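 Rats given reserpine 5 mg/kg sc 18 h beforehand, then test compound sc in neck (n = 4). Placed singly in photocell motility meters straight after dosing; counts recorded for 30 min, gross behaviour observed throughout. Value as counts/30 min with SEM.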

Rattus norvegicus [5] = experiment: The concentration yielding a half maximal decrease of the 5-HTP was determined in rat limbic system; inactive at 50 umol/kg; format: functional, organism-based; procedure, shortened: as §1
Rattus norvegicus [6] = experiment: The concentration yielding a half maximal decrease of the DOPA was determined in rat limbic system; inactive at 50 umol/kg; format: functional, organism-based
[7] = target: T1, 5-hydroxytryptamine receptor 1A (Rattus norvegicus, UniProt P19327); experiment: Displacement of the radioligand [3H]8-OH-DPAT from 5-hydroxytryptamine 1A receptor
T1 sequence (P19327 whole entry): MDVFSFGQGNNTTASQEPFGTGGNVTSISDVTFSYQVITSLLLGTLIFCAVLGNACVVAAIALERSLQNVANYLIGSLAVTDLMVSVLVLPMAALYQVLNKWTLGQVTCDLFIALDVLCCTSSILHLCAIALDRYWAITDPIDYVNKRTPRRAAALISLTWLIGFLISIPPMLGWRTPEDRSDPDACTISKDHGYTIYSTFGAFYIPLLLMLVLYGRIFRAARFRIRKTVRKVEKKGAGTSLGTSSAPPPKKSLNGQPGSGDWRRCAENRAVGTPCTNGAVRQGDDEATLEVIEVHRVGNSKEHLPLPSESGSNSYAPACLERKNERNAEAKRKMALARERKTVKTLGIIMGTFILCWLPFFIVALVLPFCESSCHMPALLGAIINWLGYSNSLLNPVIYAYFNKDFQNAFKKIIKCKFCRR
Procedure, shortened: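 Rat whole brain minus brain stem and cerebellum, washed membranes in 50 mM Tris pH 8.0 with 120 mM NaCl, 4 mM CaCl2, 4 mM MgCl2, 10 μM pargyline. Nonspecific with 10 μM 5-HT. IC50 by semilog linear regression, Ki via Cheng–Prusoff; 3–7 experiments, triplicates.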

D(2) dopamine receptor = D(2) dopamine receptor (Rattus norvegicus, UniProt P61169); experiment: Displacement of the radioligand [3H]spiperone from D2 receptor
Procedure, shortened: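 Rat striatal membranes in 50 mM potassium phosphate buffer, incubated with 0.5 nM [3H]spiperone (3 mg tissue) 10 min at 37 °C. Nonspecific binding defined with 10 μM 6,7-ADTN. IC50 converted to Ki by Cheng–Prusoff; 3–7 experiments, each concentration in triplicate.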

Rattus norvegicus [8] = experiment: The concentration yielding a half maximal decrease of the DOPA was determined in rat brain hemispheres; inactive at 50 umol/kg; format: functional, organism-based; procedure, shortened: as §1
Rattus norvegicus [9] = species on record: Rattus norvegicus; experiment: The concentration yielding a half maximal decrease of the 5-HTP was determined in rat brain hemispheres; format: functional; procedure, shortened: as §1
Rattus norvegicus [10] = species on record: Rattus norvegicus; experiment: The concentration yielding a half maximal decrease of the DOPA was determined in rat limbic system; format: functional
Rattus norvegicus [11] = species on record: Rattus norvegicus; experiment: The concentration yielding a half maximal decrease of the DOPA was determined in rat brain striatum; format: functional; procedure, shortened: as §1
Rattus norvegicus [12] = species on record: Rattus norvegicus; experiment: The concentration yielding a half maximal decrease of the 5-HTP was determined in rat brain striatum; format: functional; procedure, shortened: as §1
Rattus norvegicus [13] = species on record: Rattus norvegicus; experiment: The concentration yielding a half maximal decrease of the 5-HTP was determined in rat limbic system; format: functional; procedure, shortened: as §1
Rattus norvegicus [14] = species on record: Rattus norvegicus; experiment: Log concentration to inhibit 5-HTP accumulation was determined in rat brain striatum; format: functional; procedure, shortened: as §1
Rattus norvegicus [15] = species on record: Rattus norvegicus; experiment: Log concentration to inhibit 5-HTP accumulation was determined in rat brain hemispheres; format: functional; procedure, shortened: as §1
Rattus norvegicus [16] = species on record: Rattus norvegicus; experiment: Log concentration to inhibit DOPA accumulation was determined in rat limbic system; format: functional; procedure, shortened: as §1
Rattus norvegicus [17] = experiment: Motor activity was measured by motility testing on injecting the compound subcutaneously into rats at the dose of 0.02 umol/kg (1a) and 3.5 umol/kg (1b)
Rattus norvegicus [18] = species on record: Rattus norvegicus; experiment: Log concentration to inhibit 5-HTP accumulation was determined in rat limbic system; format: functional; procedure, shortened: as §1
[19] = Maximum concentration in plasma after administration of 40 umol/kg dose perorally; format: ADME, organism-based; parameters: dose 40 umol/kg, route oral; conditions: po
Procedure, shortened: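 Male Sprague-Dawley rats starved 18 h, dosed orally. Blood samples over up to 12 h, drug quantified by GC/MS against internal standard (2–1000 pmol/mL standard curve). Cmax read from concentration–time curve; SEM, n = 4–6.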

[20] = Time taken to reach maximum concentration after administration of 40 umol/kg dose perorally; format: ADME, organism-based; conditions: in vivo, po
Procedure, shortened: (§2)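 Male Sprague-Dawley rats, starved 18 h for the oral arm, dosed iv or po. Blood sampled at intervals up to 12 h. Compound measured by GC/mass spectrometry against an internal standard, with a standard curve over 2–1000 pmol/mL in blank blood. tmax read from concentration–time curves, n = 4–6.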

Rattus norvegicus [21] = species on record: Rattus norvegicus; experiment: Log concentration to inhibit DOPA accumulation was determined in rat brain striatum; format: functional; procedure, shortened: as §1
[22] = Time taken to reach maximum concentration after administration of 5 umol/kg dose intravenously; format: ADME, organism-based; conditions: in vivo, iv; procedure, shortened: as §2
Rattus norvegicus [23] = species on record: Rattus norvegicus; experiment: The concentration yielding a half maximal decrease of the DOPA was determined in rat brain striatum.; format: functional
Rattus norvegicus [24] = species on record: Rattus norvegicus; experiment: The concentration yielding a half maximal decrease of the DOPA was determined in rat limbic system.; format: functional
[25] = Area under the curve after intravenous administration at a dose of 5 umol/kg; format: ADME; conditions: in vivo
Procedure, shortened: (§3)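 Male Sprague-Dawley rats, iv dosing. Blood sampled at intervals up to 12 h, plasma drug levels by GC/MS with internal standard and a 2–1000 pmol/mL standard curve in blank blood. AUC from total area of concentration–time curve; iv n = 3 (table values SEM, n = 4–6).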

[26] = Maximum concentration in plasma after administration of 5 umol/kg dose intravenously; format: ADME, organism-based; parameters: dose 5 umol/kg, route intravenous; conditions: iv; procedure, shortened: as §3
Rattus norvegicus [27] = species on record: Rattus norvegicus; experiment: The concentration yielding a half maximal decrease of the DOPA was determined in rat brain hemispheres; format: functional
Rattus norvegicus [28] = species on record: Rattus norvegicus; experiment: The concentration yielding a half maximal decrease of the 5-HTP was determined in rat brain hemispheres.; format: functional
Rattus norvegicus [29] = species on record: Rattus norvegicus; experiment: Log concentration to inhibit DOPA accumulation was determined in rat brain hemispheres; format: functional; procedure, shortened: as §1
Rattus norvegicus [30] = species on record: Rattus norvegicus; experiment: The concentration yielding a half maximal decrease of the 5-HTP was determined in rat limbic system.; format: functional
[31] = Bioavailability in rats after 2 mg/kg (i.v.) and 10 mg/kg (p.o.) administration; format: ADME, organism-based; conditions: rat, in vivo, po
Rattus norvegicus [32] = species on record: Rattus norvegicus; experiment: The concentration yielding a half maximal decrease of the 5-HTP was determined in rat brain striatum.; format: functional
[33] = Half life in plasma after administration of 5 umol/kg dose intravenously; format: ADME, organism-based; conditions: iv; procedure, shortened: as §3
Rattus norvegicus [34] = experiment: The concentration yielding a half maximal decrease of the DOPA was determined in rat brain striatum; inactive at 50 umol/kg; format: functional, organism-based
Rattus norvegicus [35] = experiment: The concentration yielding a half maximal decrease of the DOPA was determined in rat brain hemispheres; inactive at 12.5 umol/kg; format: functional, organism-based; procedure, shortened: as §1

Chain of D(2) dopamine receptor (P61169 whole entry): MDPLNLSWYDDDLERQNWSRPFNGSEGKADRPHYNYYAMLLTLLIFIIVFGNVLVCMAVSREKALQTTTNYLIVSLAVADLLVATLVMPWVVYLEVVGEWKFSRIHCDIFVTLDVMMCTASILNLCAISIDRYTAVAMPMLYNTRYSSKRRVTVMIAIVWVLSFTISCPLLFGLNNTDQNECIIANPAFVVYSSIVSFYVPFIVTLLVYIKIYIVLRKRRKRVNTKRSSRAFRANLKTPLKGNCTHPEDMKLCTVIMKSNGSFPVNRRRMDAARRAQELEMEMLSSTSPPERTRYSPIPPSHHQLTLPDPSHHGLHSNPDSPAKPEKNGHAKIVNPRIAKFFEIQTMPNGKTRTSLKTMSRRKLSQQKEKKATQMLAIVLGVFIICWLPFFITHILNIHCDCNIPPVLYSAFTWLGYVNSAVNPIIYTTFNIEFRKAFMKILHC

CCCN(CCC)C1CCc2ccc3[nH]cc(CC(F)(F)F)c3c2C1 (centres undefined)
ED50 (Rattus norvegicus [1]): inactive | ED50 (Rattus norvegicus [2]): inactive | ED50 (Rattus norvegicus [3]): Weak activity | Activity (Rattus norvegicus [4]): 10 Counts 30min-1 | ED50 (Rattus norvegicus [5]): inactive | ED50 (Rattus norvegicus [6]): inactive | Ki [7]: 182 nM | Ki (D(2) dopamine receptor): 796 nM | ED50 (Rattus norvegicus [8]): inactive

CCCN(CCC)C1CCc2cc3c(C=O)c[nH]c3cc2C1 (centres undefined)
ED50 (Rattus norvegicus [9]): 14 µmol/kg | ED50 (Rattus norvegicus [10]): 27.8 µmol/kg | ED50 (Rattus norvegicus [11]): 16.7 µmol/kg | ED50 (Rattus norvegicus [12]): 18 µmol/kg | ED50 (Rattus norvegicus [13]): 13 µmol/kg | pED50 (Rattus norvegicus [14]): 4.74 | pED50 (Rattus norvegicus [15]): 4.87 | pED50 (Rattus norvegicus [16]): 4.78 | Counts/30 min (Rattus norvegicus [17]): 172 | Ki [7]: 4720 nM | Ki (D(2) dopamine receptor): 700 nM | ED50 (Rattus norvegicus [8]): inactive | pED50 (Rattus norvegicus [18]): 4.88

CCCN(CCC)C1CCc2ccc3[nH]cc(C#N)c3c2C1 (centres undefined)
Cmax [19]: 1500 nM | Tmax [20]: 2.25 h | pED50 (Rattus norvegicus [21]): 5.49 | Tmax [22]: 2 min | ED50 (Rattus norvegicus [23]): 3.2 µmol/kg | ED50 (Rattus norvegicus [24]): 1.05 µmol/kg | AUC [25]: 1115 pM/kg | pED50 (Rattus norvegicus [14]): 6.65 | pED50 (Rattus norvegicus [15]): 6.35 | Cmax [26]: 1730 nM | ED50 (Rattus norvegicus [27]): 5.2 µmol/kg | ED50 (Rattus norvegicus [28]): 0.45 µmol/kg | Activity (Rattus norvegicus [4]): 317 Counts 30min-1 | pED50 (Rattus norvegicus [29]): 5.29 | pED50 (Rattus norvegicus [16]): 5.98 | Ki [7]: 1.8 nM | ED50 (Rattus norvegicus [30]): 0.17 µmol/kg | Ki (D(2) dopamine receptor): 439 nM | bioavailability [31]: 54% | pED50 (Rattus norvegicus [18]): 6.77 | ED50 (Rattus norvegicus [32]): 0.22 µmol/kg | half-life [33]: 1.5 h

CCCN(CCC)C1CCc2ccc3c(CC(F)(F)F)c[nH]c3c2C1 (centres undefined)
ED50 (Rattus norvegicus [34]): inactive | ED50 (Rattus norvegicus [1]): inactive | ED50 (Rattus norvegicus [2]): inactive | Activity (Rattus norvegicus [4]): 74 Counts 30min-1 | ED50 (Rattus norvegicus [5]): inactive | ED50 (Rattus norvegicus [6]): inactive | Ki (D(2) dopamine receptor): 2330 nM | ED50 (Rattus norvegicus [8]): inactive

CCCN(CCC)C1CCc2ccc3c(C=O)c[nH]c3c2C1 (centres undefined)
ED50 (Rattus norvegicus [34]): inactive | ED50 (Rattus norvegicus [1]): inactive | ED50 (Rattus norvegicus [2]): inactive | ED50 (Rattus norvegicus [5]): inactive | Counts/30 min (Rattus norvegicus [17]): 7 | ED50 (Rattus norvegicus [6]): inactive | Ki [7]: 6720 nM | Ki (D(2) dopamine receptor): > 16000 nM | ED50 (Rattus norvegicus [8]): inactive

CCCN(CCC)[C@H]1CCc2ccc3[nH]ccc3c2C1
Activity (Rattus norvegicus [4]): 29 Counts 30min-1

CCCN(CCC)C1CCc2ccc3[nH]ccc3c2C1 (centres undefined)
Activity (Rattus norvegicus [4]): 177 Counts 30min-1

CCCN(CCC)C1CCc2ccc3[nH]cc(C=O)c3c2C1 (centres undefined)
pED50 (Rattus norvegicus [21]): 5.48 | ED50 (Rattus norvegicus [9]): 0.13 µmol/kg | ED50 (Rattus norvegicus [10]): 0.3 µmol/kg | ED50 (Rattus norvegicus [11]): 3.3 µmol/kg | ED50 (Rattus norvegicus [13]): 0.11 µmol/kg | ED50 (Rattus norvegicus [35]): inactive | pED50 (Rattus norvegicus [14]): 7.18 | pED50 (Rattus norvegicus [15]): 6.88 | pED50 (Rattus norvegicus [16]): 6.52 | Counts/30 min (Rattus norvegicus [17]): 231 | pED50 (Rattus norvegicus [18]): 6.95
